Our source for the Activity and ED50 values is ChEMBL document CHEMBL3244156, “Analgesic and tranquilizing activity of 5,8-disubstituted 1-tetralone Mannich bases” (1977).

Calls of active or inactive are those of the source. The calls are words filed in the database; no cut-off is given here.

Experiment [1] relates to Mus musculus. Kind of experiment: Analgesic activity in mouse at 32 mg/kg, ip after 2 hrs by hot plate assay. Format: functional. The settings on record: route intraperitoneal. In a few lines:
(§1)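 Mice dropped into a glass cylinder on an aluminum plate held at 57 °C. Timed from foot contact to first hind-foot flick, with a 10-s limit. Observed 0.5 and 2 h after treatment. Value is % of mice failing to react within the limit. At least ten mice per dose.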

In experiment [2] the test system is Rattus norvegicus. Description: Analgesic activity in rat assessed as median foot shock required to elicit flinch-jump at 32 mg/kg, ip after 2 hrs. Format: functional. The conditions noted are these: route intraperitoneal. The essentials:
(§2)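 Series given just before and 0.5 and 2 h after ip dosing. Flinch, squeak and jump were scored. Value is the median shock (mA) that elicits a jump. At least five rats per dose.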

Experiment [3] concerns Mus musculus. Kind of experiment: Analgesic activity in mouse assessed as tail-flick latency period at 32 mg/kg, ip after 2 hrs by tail flick test. Format: functional. The settings on record: route intraperitoneal.
Experiment [4] has as its system Rattus norvegicus. Kind of experiment: Analgesic activity in rat assessed as median foot shock required to elicit flinch-jump at 10 mg/kg, ip after 2 hrs. Format: functional. The conditions noted are these: route intraperitoneal. In a few lines: as §2
Experiment [5] has as its system Mus musculus. Description: Analgesic activity in mouse at 10 mg/kg, ip after 2 hrs by hot plate assay. The settings on record: route intraperitoneal. Format: functional. In a few lines: as §1
Experiment [6] concerns Rattus norvegicus. Kind of experiment: Analgesic activity in rat assessed as median foot shock required to elicit flinch-jump at 17.8 mg/kg, po after 2 hrs. Format: functional.
The test system of experiment [7] is Canis familiaris. Description: Analgesic activity in dog assessed as rippling of skin at 1.62 mg/kg, sc after 2 hrs by radiant heat assay. Format: functional, Canis lupus familiaris. The conditions noted are these: route subcutaneous. In a few lines: (§3)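 Dogs held in a harness with a shaved mid-back patch placed under a concealed radiant heat source. Endpoint is the latency from heat onset to skin "rippling". Baseline latency measured in each dog, then retested at 0.5 and 2 h after dosing. Result expressed as % of control.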

The species named for experiment [8] is Rattus norvegicus. Kind of experiment: Induction of tolerance development in rat assessed as median foot shock required to elicit flinch-jump. Format: functional, organism-based.
Experiment [9] has as its system Mus musculus. Description: Analgesic activity in mouse assessed as tail-flick latency period at 10 mg/kg, ip after 2 hrs by tail flick test. Format: functional. The settings on record: route intraperitoneal. A general note: Hot-plate and tail-flick tests time the reaction to a heat stimulus.
Experiment [10] concerns Mus musculus. Kind of experiment: Analgesic activity in mouse assessed as tail-flick latency period at 100 mg/kg, ip after 2 hrs by tail flick test. Format: functional. The settings on record: route intraperitoneal.
For experiment [11], the system named is Canis familiaris. Kind of experiment: Analgesic activity in dog assessed as rippling of skin at 5 mg/kg, po after 2 hrs by radiant heat assay. Format: functional, Canis lupus familiaris. The essentials:
as §3

The subject of experiment [12] is Mus musculus. Description: Analgesic activity in mouse at 100 mg/kg, ip after 2 hrs by hot plate assay. Format: functional. The settings on record: route intraperitoneal. The essentials: as §1
In experiment [13] the test system is Rattus norvegicus. Description: Neuroleptic activity in ip dosed rat assessed as drug required for blocking discriminated jump-out avoidance behavior in after 1 hr. Format: functional. In a few lines:
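Rats trained in discriminated jump-out avoidance and tested 1 h after dosing. Value is an estimated ED50 for blocking avoidance.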

Experiment [14] relates to Canis familiaris. Description: Analgesic activity in dog assessed as rippling of skin at 5 mg/kg, ip after 2 hrs by radiant heat assay. The settings on record: route intraperitoneal. Format: functional, Canis lupus familiaris. In a few lines: as §3
The subject of experiment [15] is Mus musculus. Description: Neuroleptic activity in ip dosed mouse assessed as inhibition of amphetamine-induced mortality. Format: functional. The essentials: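 Aggregated mice in groups of ten given amphetamine. Value is an ED50 estimate for blocking lethality, bracketed between a dose where <5/10 died and a dose where >5/10 died.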
Experiment [16] relates to Canis familiaris. Description: Analgesic activity in dog assessed as rippling of skin at 10 mg/kg, po after 2 hrs by radiant heat assay. Format: functional, Canis lupus familiaris. In a few lines: as §3
The test system of experiment [17] is Rattus norvegicus. Kind of experiment: Analgesic activity in ip dosed rat assessed as median foot shock required to elicit flinch-jump in presence of naloxone. Format: functional, organism-based.
For experiment [18], the species on record is Rattus norvegicus. Kind of experiment: Induction of cross-tolerance development in rat assessed as median foot shock required to elicit flinch-jump in presence of morphine. Format: functional, organism-based.

On to `COc1ccc(C)c2c1CCC(CN1CCCCC1)C2=O.Cl` (centres undefined), for which the Activity in [1] is given as 40%; in experiment [2], more than 2.2 mA; in experiment [3] it was 30%; in experiment [4], 2.2 mA.
As for `COc1ccc(F)c2c1CCC(CN1CCCCC1)C2=O.Cl` (centres undefined), the Activity in [1] stood at 60%; in experiment [2], 1.6 mA; in [3], 10%.
Consider `CN1CC[C@]23c4c5ccc(O)c4O[C@H]2[C@@H](O)C=C[C@H]3[C@H]1C5` [MORPHINE], for which the Activity turned out to be 70% in experiment [5], 1.2% in experiment [6], 155% in [7] and 80% in experiment [9]. Besides, the outcome in experiment [8] was Active.
As for `C=CCNCC1CCc2c(OC)ccc(Cl)c2C1=O.Cl` (centres undefined), the Activity is 0% in experiment [1], more than 2.2 mA in experiment [2], 0% in experiment [3] and 2.2 mA in experiment [4].
For the compound `CCC(=O)O[C@](Cc1ccccc1)(c1ccccc1)[C@H](C)CN(C)C` [PROPOXYPHENE], the Activity is 1.2% in experiment [6], 70% in experiment [10], 100% in [11] and 30% in experiment [12].
As for `CCNCC1CCc2c(OC)ccc(Cl)c2C1=O.Cl` (centres undefined), the Activity in experiment [1] is listed as 40%; in experiment [2], more than 2.2 mA; in [3] it was 0%; in experiment [4], 2.2 mA.
With `CCOC(=O)C1(c2ccccc2)CCN(C)CC1` [MEPERIDINE], the median effective dose (ED50) (in general, the dose at which the effect has come halfway, by size or by number of responders) in [13] turned out to be 10 mg/kg. In addition, the Activity in experiment [10] is on record as 70%; in experiment [2], 1.2 mA; in experiment [14], 150%; in experiment [12], 50%.
On to `COc1ccc(Cl)c2c1CCC(CN1CCCC1)C2=O.Cl` (centres undefined), for which the ED50 is 10 mg/kg in experiment [15] and more than 178 mg/kg in [13]. The Activity in [16] is listed as 160%; in experiment [10] it was 0%; in [2] it was more than 2.2 mA; in [4] it was 1.2 mA; in experiment [12] it was 30%. In addition, the result in experiment [8] and in [18] was inactive. In addition, the outcome in [17] was Active.
